Assay [1] addresses Histone deacetylase (HDAC1 and HDAC2) (Homo sapiens, UniProt Q13547+Q92769). The assay can be described thus: Inhibition of HDAC1/2 in human HeLa cells nuclear extracts using acetylated histone peptide as substrate after 30 mins by Color de Lys assay. The class given is cell-based.
Assay [2] can be described thus: Antiproliferative activity against human KG1 cells after 48 hrs by MTT assay. The class given is functional, cell-based. To be noted: KG-1, 48 h.
Assay [3] concerns MDA-MB-231. Kind of assay: Induction of apoptosis in human MDA-MB-231 cells assessed as late apoptotic cells at 4 uM after 24 hrs using Annexin V-FITC and propidium iodide staining by flow cytometry (reference value: 4.04%). The class given is functional. The gist of the method: (§1)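 MDA-MB-231 cells (1.2 × 10⁵) exposed to compound for 24 h, then harvested and washed in PBS. Cells resuspended in Annexin V-FITC binding buffer, stained with Annexin V-FITC plus propidium iodide for 10 min at room temperature, held on ice and analysed by flow cytometry.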

The test system of assay [4] is MDA-MB-231. The assay can be described thus: Antiproliferative activity against human MDA-MB-231 cells after 48 hrs by MTT assay. The class given is functional, cell-based. The settings on record: MDA-MB-231, 48 h.
The subject of assay [5] is MDA-MB-231. The assay can be described thus: Induction of apoptosis in human MDA-MB-231 cells assessed as late apoptotic cells at 1 uM after 24 hrs using Annexin V-FITC and propidium iodide staining by flow cytometry (reference value: 4.04%). The class given is functional. The method in brief: as §1
Assay [6] relates to MDA-MB-231. Kind of assay: Induction of apoptosis in human MDA-MB-231 cells assessed as early apoptotic cells at 1 uM after 24 hrs using Annexin V-FITC and propidium iodide staining by flow cytometry (reference value: 2.60%). The class given is functional. The method in brief: as §1
Assay [7] relates to MDA-MB-231. Kind of assay: Induction of apoptosis in human MDA-MB-231 cells assessed as early apoptotic cells at 4 uM after 24 hrs using Annexin V-FITC and propidium iodide staining by flow cytometry (reference value: 2.60%). The class given is functional. The gist of the method:
as §1

The next assay concerns PC-3. Kind of assay: Antiproliferative activity against human PC3 cells after 48 hrs by MTT assay. The class given is functional, cell-based. The settings on record: PC-3, 48 h.
The test system of assay [8] is MDA-MB-231. The assay can be described thus: Induction of apoptosis in human MDA-MB-231 cells assessed as total apoptotic cells at 1 uM after 24 hrs using Annexin V-FITC and propidium iodide staining by flow cytometry. The class given is functional. The gist of the method: as §1

pIC50: −log10 of the molar value.

In turn, `O=C(CCN1C(=O)c2ccccc2S1(=O)=O)Nc1cccc(C(=O)NO)c1` returned an IC50 in assay [1] above 5 µM.
Same read-out and setting: then `O=C(CCCN1C(=O)c2ccccc2S1(=O)=O)Nc1cccc(C(=O)NO)c1`, with above 5 µM.
Take `O=C(CCCCN1C(=O)c2ccccc2S1(=O)=O)Nc1cccc(C(=O)NO)c1`: in [1], the IC50 is above 5 µM.
For `O=C(CCCCCN1C(=O)c2ccccc2S1(=O)=O)Nc1cccc(C(=O)NO)c1`, the IC50 in assay [1] was above 5 µM.
The compound `O=C(CCCCCN1C(=O)c2ccc([N+](=O)[O-])cc2S1(=O)=O)Nc1cccc(C(=O)NO)c1` returned an IC50 in assay [1] above 5 µM.
`O=C(CCN1C(=O)c2ccccc2S1(=O)=O)Nc1ccc(C(=O)NO)cc1` displayed an IC50 in assay [1] of 0.3 µM.
Still for that read-out and setting: as for `O=C(CCN1C(=O)c2ccc([N+](=O)[O-])cc2S1(=O)=O)Nc1ccc(C(=O)NO)cc1`, the figure is 2.02 µM.
In assay [1], `O=C(CCN1C(=O)c2ccc(I)cc2S1(=O)=O)Nc1ccc(C(=O)NO)cc1` showed an IC50 of 0.523 µM.
On to `O=C(CCN1C(=O)c2ccc(-c3ccccc3)cc2S1(=O)=O)Nc1ccc(C(=O)NO)cc1`, for which the pIC50 in assay [2] is 5.28; in the assay on MDA-MB-231 [4], 5.46; in the assay on PC-3, 5.06. Further, the Activity is listed as 9.86% with MDA-MB-231 [3]; 7.49% in the assay on MDA-MB-231 [5]; 9.27% with MDA-MB-231 [6]; 13.48% in the assay on MDA-MB-231 [7]; 16.76% with MDA-MB-231 [8]. Also, the IC50 in assay [1] worked out at 1.7 µM.
As for `O=C(CCCN1C(=O)c2ccccc2S1(=O)=O)Nc1ccc(C(=O)NO)cc1`, the Activity in the assay with MDA-MB-231 [3] amounted to 5.35%; in the assay with MDA-MB-231 [5], 4.06%; in the assay on MDA-MB-231 [6] it was 3.44%; with MDA-MB-231 [7], 4.7%; in the assay with MDA-MB-231 [8] it was 7.5%. Further, the pIC50 is 5.06 with MDA-MB-231 [4] and below 4.60 in the assay with PC-3. Besides, the IC50 in assay [1] was 0.233 µM.
On to `O=C(CCCN1C(=O)c2ccc([N+](=O)[O-])cc2S1(=O)=O)Nc1ccc(C(=O)NO)cc1`, for which the IC50 in assay [1] worked out at 1.66 µM.
Compound `O=C(CCCN1C(=O)c2ccc(I)cc2S1(=O)=O)Nc1ccc(C(=O)NO)cc1` returned an IC50 in [1] of 0.419 µM.
Turning to `O=C(CCCN1C(=O)c2ccc(-c3ccccc3)cc2S1(=O)=O)Nc1ccc(C(=O)NO)cc1`, the results for the pIC50 (in assay [2]; in the assay on MDA-MB-231 [4]; in the assay on PC-3) were 4.94, 5.00 and below 4.60, respectively. The compound further showed an IC50 in assay [1] of 1.51 µM.
On to `O=C(CCCCN1C(=O)c2ccc(I)cc2S1(=O)=O)Nc1ccc(C(=O)NO)cc1`, for which, in assay [1], the IC50 is 0.305 µM. This lies in the sub-micromolar range.
`O=C(CCCCN1C(=O)c2ccc(-c3ccccc3)cc2S1(=O)=O)Nc1ccc(C(=O)NO)cc1` showed a 50% inhibitory concentration (IC50) in assay [1] above 5 µM.
The same measure, in the same setting: as for `O=C(CCN1C(=O)c2ccccc2S1(=O)=O)NCc1ccc(C(=O)NO)cc1`, the figure is 2.79 µM; as for `O=C(CCCCN1C(=O)c2ccccc2S1(=O)=O)NCc1ccc(C(=O)NO)cc1`, 3.4 µM.
The compound `O=C(CCCCCN1C(=O)c2ccccc2S1(=O)=O)NCc1ccc(C(=O)NO)cc1` showed an IC50 in [1] of 2.65 µM.
Still for that read-out and setting: then `O=C(NO)c1ccc(CN2C(=O)c3ccccc3S2(=O)=O)cc1`, with 1.398 µM; and `O=C(NO)c1ccc(CN2C(=O)c3ccc([N+](=O)[O-])cc3S2(=O)=O)cc1`, with above 5 µM.
In turn, `O=C(NO)c1ccc(CN2C(=O)c3ccc(I)cc3S2(=O)=O)cc1` showed an IC50 in [1] of 1.335 µM.
Same read-out and setting: then `O=C(NO)c1ccc(CN2C(=O)c3ccc(-c4ccccc4)cc3S2(=O)=O)cc1`, with 0.386 µM.
As to `O=C(NO)c1ccc(CN2C(=O)c3ccc(NC(=O)c4ccccc4)cc3S2(=O)=O)cc1`, the IC50 in assay [1] came to 0.38 µM. The IC50 values of the last two compounds are within 1.5-fold of each other.
Same read-out and setting: then `O=C(NO)c1ccc(CN2C(=O)c3ccc(NC(=O)c4ccc(-c5ccccc5)cc4)cc3S2(=O)=O)cc1`, with above 5 µM; and `COc1cc(C(=O)Nc2ccc3c(c2)S(=O)(=O)N(Cc2ccc(C(=O)NO)cc2)C3=O)cc(OC)c1OC`, with 1.71 µM; and `O=C(NO)c1ccc(CN2C(=O)c3ccc(NC(=O)c4ccc(C(F)(F)F)cc4)cc3S2(=O)=O)cc1`, with 1.413 µM.
Compound `O=C(NO)c1ccc(CN2C(=O)c3ccc(NC(=O)c4ccc(F)cc4)cc3S2(=O)=O)cc1` yielded an IC50 in [1] of 0.646 µM.
On to `O=C(Cc1ccccc1)Nc1ccc2c(c1)S(=O)(=O)N(Cc1ccc(C(=O)NO)cc1)C2=O`, for which the IC50 in assay [1] was 0.53 µM. This IC50 and that of the compound before are within 1.5-fold of each other.
Compound `Cc1ccc(/C=C/C(=O)Nc2ccc3c(c2)S(=O)(=O)N(Cc2ccc(C(=O)NO)cc2)C3=O)cc1` returned an IC50 in assay [1] of 1.297 µM.
As to `O=C(CCCCCCC(=O)Nc1ccccc1)NO` [VORINOSTAT], the Activity in the assay with MDA-MB-231 [3] worked out at 7.66%; in the assay with MDA-MB-231 [5] it was 3.32%; in the assay on MDA-MB-231 [6], 8%; in the assay on MDA-MB-231 [7] it was 7.1%; with MDA-MB-231 [8] it was 11.32%.

Source of the values: ChEMBL document CHEMBL3603743, “Design, synthesis and biological evaluation of saccharin-based N-hydroxybenzamides as histone deacetylases (HDACs) inhibitors” (Bioorg Med Chem, 2015).
